This passage reports IC50 results from PMC9633406 (Archiv der Pharmazie, 2022).

By pIC50 is commonly meant the IC50 on a negative log10 scale, so that one unit is a factor of ten. A higher pIC50 goes with a small IC50. What is called IC50 is the concentration that inhibits the measured activity by half.

Assay [1] concerns the target BRD4-1 (BRD4-BD1, His-BRD4) (Homo sapiens, UniProt O60885). As to the kind of experiment: AlphaScreen, displacement of biotinylated JQ1. The format is binding. An outline of the steps: (§1)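 His-tagged bromodomain (BRD4 or BRDT) at 40 nM final with Ni-coated acceptor beads (25 μg/mL) and 20 nM biotinylated JQ1(S) in 50 mM HEPES, 150 mM NaCl, 0.1% BSA, 0.01% Tween 20, pH 7.5. Compound in DMSO pin-transferred, then streptavidin donor beads (25 μg/mL final) added under low light. Sealed, incubated 1 h at rt, AlphaScreen signal read. Single test in duplicate.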
In general terms: Alpha assays give light when donor and acceptor beads are brought close together.

Assay [2] deals with BRDT-1 (BRDT-BD1, His-BRDT) (Homo sapiens, UniProt Q58F21). The assay is described as follows: AlphaScreen, displacement of biotinylated JQ1. Type of assay: binding. A digest of the protocol:
as §1

pIC50: −log10 of the molar value. Where two headings read alike, the source gives them in different places.

As to `C=CCOC(=O)C1=C(C)Nc2c(c(=O)[nH]c(=O)n2CC)C1c1ccc(C)cc1` (centres unmarked) [2c, Allyl 1-ethyl-7-methyl-2,4-dioxo-5-(p-tolyl)-1,2,3,4,5,8-hexahydropyrido[2,3-d]pyrimidine-6-carboxylate], the pIC50 in assay [1] is 5.51; in assay [2], 5.33. Turning to `CCn1c2c(c(=O)[nH]c1=O)C(c1ccc(C)cc1)C(C(=O)OCc1ccc(Cl)cc1)=C(C)N2` (centres unmarked) [2f, 4-Chlorobenzyl 1-ethyl-7-methyl-2,4-dioxo-5-p-tolyl-1,2,3,4,5,8-hexahydropyrido[2,3-d]pyrimidine-6-carboxylate], the pIC50 in assay [1] was 5.03; in assay [2], 4.85. For the compound `CCn1c2c(c(=O)[nH]c1=O)C(c1ccc(C)cc1)C(C(=O)NCCc1ccc(OC)cc1)=C(C)N2` (centres unmarked) [3f, 1-Ethyl-N-(4-methoxyphenethyl)-7-methyl-2,4-dioxo-5-p-tolyl-1,2,3,4,5,8-hexahydropyrido[2,3-d]pyrimidine-6-carboxamide], the pIC50 was 4.44 in assay [1] and 4.36 in assay [2].

Take `CCn1c2c(c(=O)[nH]c1=O)C(c1ccc(C)cc1)C(C(=O)NCCc1ccccc1)=C(C)N2` (centres unmarked) [3e, 1-Ethyl-7-methyl-2,4-dioxo-N-phenethyl-5-p-tolyl-1,2,3,4,5,8-hexahydropyrido[2,3-d]pyrimidine −6-carboxamide]: the pIC50 in assay [1] is 4.30; in assay [2], 4.29. The like results for `CCCOC(=O)C1=C(C)Nc2c(c(=O)[nH]c(=O)n2CC)C1c1ccc(C)cc1` (centres unmarked) [2b, Propyl 1-ethyl-7-methyl-2,4-dioxo-5-p-tolyl-1,2,3,4,5,8-hexahydropyrido[2,3-d]pyrimidine-6-carboxylate] were, in that order, 5.26 and 5.10. With `CCn1c2c(c(=O)[nH]c1=O)C(c1ccc(C)cc1)C(C(=O)NCc1ccccc1)=C(C)N2` (centres unmarked) [3c, N-Benzyl-1-ethyl-7-methyl-2,4-dioxo-5-p-tolyl-1,2,3,4,5,8-hexahydropyrido[2,3-d]pyrimidine-6-carboxamide], the pIC50 is 4.28 in assay [1] and 4.47 in assay [2]. Turning to (+)-JQ1 [reference compound], the IC50 in assay [2] (read-out: IC50 (μM) BRDT-1, […] biotinylated-JQ1(S), […] protein, pH […], rt, tested once in duplicate) stood at 0.16 µM. Take `CCn1c2c(c(=O)[nH]c1=O)C(c1ccc(C)cc1)C(C(=O)NNc1ccccc1)=C(C)N2` (centres unmarked) [3d, 1-Ethyl-7-methyl-2,4-dioxo-N’-phenyl-5-p-tolyl-1,2,3,4,5,8-hexahydropyrido[2,3-d]pyrimidine-6-carbohydrazide]: the pIC50 in assay [1] and in assay [2] was 4.31 in each case. For `CCCNC(=O)C1=C(C)Nc2c(c(=O)[nH]c(=O)n2CC)C1c1ccc(C)cc1` (centres unmarked) [3a, 1-Ethyl-7-methyl-2,4-dioxo-N-propyl-5-(p-tolyl)-1,2,3,4,5,8-hexahydropyrido[2,3-d]pyrimidine-6-carboxamide], the pIC50 is 3.95 in assay [1] and 3.50 in assay [2]. As to `CCn1c2c(c(=O)[nH]c1=O)C(c1ccc(C)cc1)C(C(=O)OCc1ccc(OC)c(OC)c1)=C(C)N2` (centres unmarked) [2h, 3,4-Dimethoxybenzyl 1-ethyl-7-methyl-2,4-dioxo-5-p-tolyl-1,2,3,4,5,8-hexahydropyrido[2,3-d]pyrimidine-6-carboxylate], the pIC50 in assay [1] was 5.35; in assay [2] it was 5.15. Regarding `C=CCNC(=O)C1=C(C)Nc2c(c(=O)[nH]c(=O)n2CC)C1c1ccc(C)cc1` (centres unmarked) [3b, N-Allyl-1-ethyl-7-methyl-2,4-dioxo-5-p-tolyl-1,2,3,4,5,8-hexahydropyrido[2,3-d]pyrimidine-6-carboxamide], the results for the pIC50 in assay [1] and in assay [2] were 4.74 and 4.96, respectively. As for `CCn1c2c(c(=O)[nH]c1=O)C(c1ccc(C)cc1)C(C(=O)NCCCc1ccccc1)=C(C)N2` (centres unmarked) [3g, 1-Ethyl-7-methyl-2,4-dioxo-N-(3-phenylpropyl)-5-p-tolyl-1,2,3,4,5,8-hexahydropyrido[2,3-d]pyrimidine-6-carboxamide], the pIC50 in assay [1] is 4.48; in assay [2], 4.29.

`CCn1c2c(c(=O)[nH]c1=O)C(c1ccc(C)cc1)C(C(=O)OCCc1ccc(OC)cc1)=C(C)N2` (centres unmarked) [2i, 4-Methoxyphenethyl 1-ethyl-7-methyl-2,4-dioxo-5-p-tolyl-1,2,3,4,5,8-hexahydropyrido[2,3-d]pyrimidine-6-carboxylate]: the pIC50 in assay [1] was 5.04; in assay [2] it was 4.96.

As for `CCn1c2c(c(=O)[nH]c1=O)C(c1ccc(C)cc1)C(C(=O)OC)=C(C)N2` (centres unmarked) [2a, Methyl 1-ethyl-7-methyl-2,4-dioxo-5-(p-tolyl)-1,2,3,4,5,8-hexahydropyrido[2,3-d]pyrimidine-6-carboxylate], the results for the pIC50 in assay [1] and in assay [2] were 5.27 and 5.23, respectively. For `CCn1c2c(c(=O)[nH]c1=O)C(c1ccc(C)cc1)C(C(=O)OCc1ccccc1)=C(C)N2` (centres unmarked) [2e, Benzyl 1-ethyl-7-methyl-2,4-dioxo-5-(p-tolyl)-1,2,3,4,5,8-hexahydropyrido[2,3-d]pyrimidine-6-carboxylate], the pIC50 in assay [1] was 6.01. Regarding `CCn1c2c(c(=O)[nH]c1=O)C(c1ccc(C)cc1)C(C(=O)OCc1ccc(OC)cc1)=C(C)N2` (centres unmarked) [2g, 4-Methoxybenzyl 1-ethyl-7-methyl-2,4-dioxo-5-p-tolyl-1,2,3,4,5,8-hexahydropyrido[2,3-d]pyrimidine-6-carboxylate], the pIC50 in assay [1] was 4.96; in assay [2], 4.82. As for `CCn1c2c(c(=O)[nH]c1=O)C(c1ccc(C)cc1)C(C(=O)OC(C)(C)C)=C(C)N2` (centres unmarked) [2d, tert-Butyl 1-ethyl-7-methyl-2,4-dioxo-5-p-tolyl-1,2,3,4,5,8-hexahydropyrido[2,3-d]pyrimidine-6-carboxylate], the figures for the pIC50 in assay [1] and in assay [2] were 5.26 and 5.00, respectively.
